Source: PubChem BioAssay (several laboratories)
SENP6 inh = inhibitors of human SENP6 protease; Q9GZR1; Recombinant SENP6 catalytic domain, aminoluciferin luminescence; inhibition, % at 10 µM; actives 1.8% (n = 330,000); AID 2599;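 active means inhibition above about 50% at the single tested dose, limit read from the data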;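 further: plate controls were DMSO wells with enzyme for no effect and DMSO wells lacking enzyme for full effect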
SENP8 block-1 = inhibitors of human SENP8 protease; Q96LD8; recombinant SENP8, Nedd8 substrate fluorescence; inhibition, % at 20 µM; actives 0.64% (n = 360,000); AID 602440; in the data active means inhibition mostly above about 40%, no sharp cut-off; inactive means mostly below about 27%
Target sequence (Q96LD8 whole entry, looked up): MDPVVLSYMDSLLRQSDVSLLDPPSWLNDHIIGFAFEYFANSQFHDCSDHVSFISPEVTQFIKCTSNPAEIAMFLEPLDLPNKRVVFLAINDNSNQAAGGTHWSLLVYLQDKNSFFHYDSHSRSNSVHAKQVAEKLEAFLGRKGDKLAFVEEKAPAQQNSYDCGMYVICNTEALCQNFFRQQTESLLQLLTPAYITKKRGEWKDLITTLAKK
HSP90 inh = inhibitors of HSP90 luciferase refolding in rabbit reticulocyte lysate; inhibition, % at 5.6 µM; luciferase refolding luminescence, 3 h; actives 0.91% (n = 290,000);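 active means inhibition above the screen-wide mean plus 3 SD, computed separately per campaign, cut at about 16% in these data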;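 further: 0% = DMSO wells and 100% = 60 µM geldanamycin wells; inhibitors lower the luminescence because luciferase stays unfolded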
SENP8 block-2 = blocks the human protease SENP8; Q96LD8; purified SENP8, Z-RLRGG-aminoluciferin cleavage, luminescence; inhibition, % at 10 µM; actives 1.2% (n = 330,000); AID 2540; in the data active means inhibition above about 50%
SENP7 block = blocks the human protease SENP7. AID 434973. inhibition, % at 5 µM. actives 1.5% (n = 330,000). Q9BQF6. recombinant SENP7, Z-RLRGG-aminoluciferin luminescence, 40 min;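 active means inhibition above about 50% at the single test dose, limit read from the data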;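 further: plate controls were DMSO with enzyme for no effect and no enzyme buffer wells for full effect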
Target sequence (Q9BQF6 706-1050 limits assumed): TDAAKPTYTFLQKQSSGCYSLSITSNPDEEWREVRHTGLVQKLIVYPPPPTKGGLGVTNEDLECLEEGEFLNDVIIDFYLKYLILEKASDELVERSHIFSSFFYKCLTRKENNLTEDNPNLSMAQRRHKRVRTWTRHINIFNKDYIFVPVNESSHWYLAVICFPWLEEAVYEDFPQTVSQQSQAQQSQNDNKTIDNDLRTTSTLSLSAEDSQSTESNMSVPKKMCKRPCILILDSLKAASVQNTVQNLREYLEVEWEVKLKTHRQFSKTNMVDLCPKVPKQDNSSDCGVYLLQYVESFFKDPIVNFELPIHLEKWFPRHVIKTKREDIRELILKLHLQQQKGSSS
SENP1 FRET inh = SENP1 (human) catalytic domain inhibition | inhibition, % at 10 µM | Q9P0U3 | actives 0.21% (n = 360,000) | recombinant SENP1 catalytic domain, CyPet-SUMO1-YPet FRET cleavage;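 active means inhibition at least 30% at 10 µM, raw YFP signal under a set limit, fluorescence ratio 0.5 to 1.5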;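 further: 0% = enzyme with DMSO and 100% = no enzyme wells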
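Material: hSENP1 catalytic domain, recombinant; medium: Tris pH 8 with BME, BSA, NP40 and catalase; compound: single concentration of 10 µM compound, 0.5% DMSO final; technique: FRET read of cyan and yellow fluorescence; timing: 50 min enzyme reaction, room temperature, light-protected; reagent: SFCypet-SUMO1-SFYpet substrate at 25 nM; control set: no-enzyme low, enzyme-DMSO high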
SENP8 conf = confirmation of human SENP8 protease inhibitors; shares compounds with SENP7 block; Recombinant SENP8, Z-RLRGG-aminoluciferin luminescence, 60 min; inhibition, % at 12.5 µM; actives 40% (n = 6,200); AID 488912;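 active means mean inhibition across replicates above about 50%, limit read from the data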
SENP6 confirm = confirmation of human SENP6 protease inhibitors | shares compounds with SENP7 block | recombinant SENP6, Z-RLRGG-aminoluciferin luminescence | AID 488915 | inhibition, % at 12.5 µM | actives 58% (n = 6,200)
SENP7 confirm = human SENP7 inhibition, confirmed; shares compounds with SENP7 block; inhibition, % at 12.5 µM; AID 488917; actives 69% (n = 6,200); recombinant SENP7, Z-RLRGG-aminoluciferin luminescence, 40 min
Casp3 select = inhibits human caspase-3 in SENP selectivity test. shares compounds with SENP7 block. purified caspase-3, Z-DEVD-aminoluciferin luminescence, 60 min. inhibition, % at 12.5 µM. actives 60% (n = 6,200). AID 488918;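 active means mean inhibition above about 50%, limit read from the data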;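 further: plate controls were enzyme with DMSO for no effect and wells without caspase-3 for full effect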
SENP luc ctr = luminescence interference (SENP counter-screen) | inhibition, % at 12.5 µM | shares compounds with SENP7 block | Pre-incubated SENP8/Z-RLRGG-aminoluciferin, luciferase luminescence interference | actives 39% (n = 6,200);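 active means mean inhibition above about 50% when retested at one dose, limit read from the data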;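 further: plate controls were DMSO wells with completed reaction for no effect and substrate without enzyme for full effect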
Numbers without * were called inactive; i = inactive; · = not tested or not shown. An excerpt weighted towards active compounds, which were near 2.9% of everything screened.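 How the source made its calls, unless noted: active means mean inhibition above about 50% in the one-dose retest (limit read from the data); inactive means the rest.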

SMILES	SENP6 inh	SENP8 block-1	HSP90 inh	SENP8 block-2	SENP7 block	SENP1 FRET inh	SENP8 conf	SENP6 confirm	SENP7 confirm	Casp3 select	SENP luc ctr
Cc1nc2ccc(NC(=O)c3ccc(C)c(S(=O)(=O)N4CCOCC4)c3)cc2s1	-7	3	·	3	-2	1	·	·	·	·	·
CN(C)S(=O)(=O)c1ccc(S(=O)(=O)N2CCCC(C(=O)NC3CCCC3)C2)cc1 (stereo not drawn)	-36	12	-2	1	7	0	·	·	·	·	·
Cc1ccc2c(c1)COc1c3ccc(C(=O)N4CCCCC4)cc3nn1-2	84*	-33	·	81*	80*	3	45	87*	96*	86*	18
COC(=O)c1ccnc(SCC(=O)c2ccccc2)c1	74*	2	1	53*	70*	0	60*	55*	82*	74*	64*
Cc1ccnc(NC(=O)c2cccs2)c1	54*	14	0	38	57*	-3	51*	51*	84*	86*	62*
CCOC(=O)C1CCN(S(=O)(=O)c2ccc3c4c(cccc24)C(=O)N3CC)CC1	-2	i	·	-3	7	-30	·	·	·	·	·
CC1Cc2cc(/C(O)=C3/C(=O)C(=O)N(CCCn4ccnc4)C3c3ccncc3)ccc2O1 (stereo not drawn)	-9	9	-2	2	-10	-3	·	·	·	·	·
COc1ccc(/C=C(\C#N)C(=O)Nc2cccc(C)n2)cc1	50*	8	1	51*	36	2	11	18	16	11	21
COc1ccc(-c2cn3cc(C)ccc3n2)cc1OC	57*	-333	11	36	16	2	68*	65*	90*	89*	78*
Cc1ccc(C(=O)O/N=C(\N)c2nonc2N)cc1	98*	4	-1	97*	101*	3	98*	98*	101*	97*	97*
N#Cc1ccc(Cn2ccnc2C(=O)Nc2ccccc2)cc1	11	4	-2	-12	-5	1	·	·	·	·	·
O=C1c2ccccc2-c2nc3ccccc3n21	15	-33	-5	-29	3	0	·	·	·	·	·
Nc1ccc(-c2cc3ccccc3c(=O)o2)cc1	53*	-478	·	41	26	-25	44	45	77*	55*	1
O=c1[nH]c2ccccc2nc1/C=C/c1ccc(Cl)cc1	-10	-377	-3	-1	72*	-22	1	2	2	4	2
O=C(Nc1ccc(C(=O)O)cc1)Nc1ccc(F)cc1F	83*	5	5	69*	77*	2	77*	73*	93*	91*	76*
Cc1ccc(C(=O)Nc2nc(C)c(C(=O)Nc3ccc4c(c3)CCC4)s2)cc1	66*	-115	13	17	42	-26	38	32	65*	49	6
Cc1cccc(NC(=O)/C(C#N)=C/c2ccc(Cl)cc2)n1	5	7	-3	-3	-3	-3	·	·	·	·	·
CCOc1ccc(C(=O)Nc2nnc(SCC(=O)NCC3CCCO3)s2)cc1OCC (stereo not drawn)	5	-69	3	8	4	1	·	·	·	·	·
COCCNC(=O)c1cccc2c(-c3ccnn3C)coc12	·	-2	·	·	·	0	·	·	·	·	·
Nc1ccn(CC(=O)NCCc2ccccn2)c(=O)n1	3	6	·	-2	-6	2	·	·	·	·	·
O=C(Nc1ccccc1)Nc1cccc2cccnc12	42	8	-3	60*	74*	-2	80*	80*	94*	59*	77*
O=C(N[C@@H](Cc1ccccc1)C(=O)NCc1ccc(F)cc1)C1CCNCC1	4	1	1	2	3	1	·	·	·	·	·
CCOC(=O)c1sc(NC(=O)c2ccc3ncsc3c2)nc1C	2	-126	12	11	59*	-157	-9	-8	-3	12	2
CCOc1ccc(C(=O)Nc2cc(C)on2)cc1	47	10	6	13	54*	4	-24	17	57*	74*	-6
Cc1ccc(Nc2nc(-c3sc(NC(=O)c4ccco4)nc3C)cs2)cc1	3	-98	11	6	6	-14	·	·	·	·	·
SMILES	SENP6 inh	SENP8 block-1	HSP90 inh	SENP8 block-2	SENP7 block	SENP1 FRET inh	SENP8 conf	SENP6 confirm	SENP7 confirm	Casp3 select	SENP luc ctr
COC(=O)c1ccc(COc2ccc3c4c(c(=O)oc3c2)CCC4)o1	77*	-126	13	70*	58*	-9	14	17	3	1	-5
CC(=O)N(C)c1ccc(NS(=O)(=O)c2cccc3nsnc23)cc1	-11	18	-2	-7	5	1	·	·	·	·	·
COc1cc(SC)ccc1C(=O)Nc1ccc2ncccc2c1	94*	-23	11	88*	88*	1	3	77*	95*	68*	38
CC(C)(C)c1ccc(C(=O)C2CCCN(C(=O)c3ccccn3)C2)cc1 (stereo not drawn)	5	5	3	2	102*	1	-9	-7	-10	0	4
N#C/C(=N\Nc1cccc(Cl)c1)C(=O)c1ccccc1	87*	31	-7	69*	15	1	-22	74*	76*	20	72*
NC(=O)c1ncn([C@@H]2O[C@H](CNC(=O)[C@H](N)CSCc3ccccc3)[C@@H](O)[C@H]2O)n1	·	-14	·	·	·	2	·	·	·	·	·
CCCOc1ncnc2c1[nH]c1ccccc12	-4	-105	3	0	5	-14	·	·	·	·	·
O=C1NC2NC(=O)N(C(Cc3ccccc3)C(=O)O)C2N1 (stereo not drawn)	60*	17	0	2	5	4	-26	-24	-11	-6	-8
Brc1cccc(-c2nnc(-c3ccccc3)o2)c1	87*	15	5	70*	79*	-2	49	71*	93*	59*	17
Cn1c(-c2ccc(Br)o2)nc2ccccc21	97*	4	-1	95*	99*	-4	0	98*	103*	98*	95*
